Measurements pooled from the literature.
Lines come from different studies, so protocols differ.
Read-out: enzyme activity
Mode: inhibitor
rep main protease: Replicase polyprotein 1ab, main protease (rep, Severe acute respiratory syndrome coronavirus 2, UniProt P0DTD1)
rep papain-like protease: Replicase polyprotein 1ab, papain-like protease (rep, Severe acute respiratory syndrome coronavirus 2, UniProt P0DTD1)

For `CCC(=O)Oc1cccc2c1C(=O)C=CC2=O`, the inhibition was 102% (rep main protease; 10 µM).
The inhibition of `O=c1c(O)c(-c2cc(O)c(O)c(O)c2)oc2cc(O)ccc12` is reported as 62.5% (rep main protease; 10 µM).
The inhibition of `Cc1nc(C(=O)N2CC[C@@H]([C@@H]3CCCN3C(=O)c3cc(O)c4ccoc4c3)C2)cc(=O)[nH]1` is reported as 12.2% (rep main protease; 5 µM).
`COc1cccc2c1C(=O)C(C(C)=O)=CC2=O` has an inhibition of 35.2% (rep main protease; 0.1 µM).
`Cn1c(C(=O)Nc2ccc(Cl)cc2)cc2c(=O)n3ccccc3nc21` gave an inhibition of 72% (rep main protease; 1 mM).
`CCOC(=O)COc1cc(C)cc2c1C(=O)C=CC2=O` gave an inhibition of 29.6% (rep main protease; 0.1 µM).
`C[C@@H]1O[C@@H](O[C@@H]2[C@@H](O)[C@H](OCCc3ccc(O)c(O)c3)O[C@H](CO)[C@H]2OC(=O)/C=C/c2ccc(O)c(O)c2)[C@H](O)[C@H](O)[C@H]1O` has an inhibition of 15.6% (rep papain-like protease; 50 µM).
For `CCc1ccc(C2C(c3ccccc3)=C(O)C(=O)N2c2ccc(Cl)cc2)cc1` (stereo not drawn), the inhibition was 16.8% (rep main protease; 20 µM).
For `COc1cc(C[C@@H](C)[C@@H](C)Cc2ccc(O)c(OC)c2)ccc1O`, the inhibition was 56.4% (rep papain-like protease; FRET; 8 µM).
The inhibition of `COc1ccc2nc(Cl)c(/C=N/c3ccc(-c4nc5ccccc5[nH]4)cc3)cc2c1` is reported as 13.5% (rep papain-like protease; 100 µM).
`Oc1ccc([C@H]2COc3cc(O)ccc3C2)cc1` gave an inhibition of 18.5% (rep main protease; 50 µM).
`Clc1nc2ccccc2cc1/C=N\c1ccc(Br)nc1` gave an inhibition of 3.5% (rep papain-like protease; 10 µM).
The inhibition of `CN(C(=O)[C@H](Cc1ccccc1)NC(=O)OCc1ccccc1)N(C#N)CCC(N)=O` is reported as 100% (rep main protease; fluorescence; 50 µM; pH 7.2).
`Cc1ccc2nc(Cl)c(/C=N/c3cccc([N+](=O)[O-])c3)cc2c1` gave an inhibition of 5.3% (rep papain-like protease; 10 µM).
`O=C(Nc1ccccc1F)c1cc2c(=O)n3ccccc3nc2n1Cc1ccccc1` gave an inhibition of 71% (rep main protease; 1 mM).
`O=C1C=CC(=O)c2ccccc21` gave an inhibition of 97.7% (rep main protease; 10 µM).
For `Cn1c(C(=O)Nc2ccc3c(c2)OCCO3)cc2c(=O)n3ccccc3nc21`, the inhibition was 96% (rep main protease; 1 mM).
`COc1ccc(OC)c2c1C(=O)C=CC2=O` has an inhibition of 8.9% (rep main protease; 0.1 µM).
For `Cc1c(-c2cnccn2)ssc1=S`, the inhibition was 97.6% (rep main protease; 20 µM).
With `CCn1nc2n(Cc3ccc(F)cc3)c(=O)c3nn(C)cc3n2c1=O` the inhibition was 15.5% (rep main protease; 20 µM).
With `CCc1cscc1C(=O)N1Cc2ccccc2C[C@H]1CNC(=O)c1cccc2[nH]ncc12` the inhibition was 10.8% (rep main protease; 5 µM).
`O=C(O)/C=C/c1ccc(O)c(O)c1` has an inhibition of under 25% (rep main protease; FRET; 10 µM; 10 min).
`O=C(O)[C@H]1O[C@@H](Oc2cc3oc(-c4ccc(O)cc4)cc(=O)c3c(O)c2O)[C@H](O)[C@@H](O)[C@@H]1O` gave an inhibition of 76.8% (rep main protease; 100 µM).
`O=C(Oc1cncc(Br)c1)c1cccc2[nH]ccc12` gave an inhibition of 100% (rep main protease; fluorescence; 10 µM; pH 7.2).
With `NC(=O)CCOC1CCN(C(c2ccccc2)c2ccccc2)CC1` the inhibition was 11.5% (rep main protease; 20 µM).
The inhibition of `O=C(O)c1cc(O)c2c(c1)C([C@@H]1c3cc(C(=O)O)cc(O)c3C(=O)c3c(O[C@H]4O[C@H](CO)[C@@H](O)[C@H](O)[C@H]4O)cccc31)c1cccc(O[C@H]3O[C@H](CO)[C@@H](O)[C@H](O)[C@H]3O)c1C2=O` (stereo partly drawn) is reported as 103% (rep main protease; 20 µM).
The inhibition of `O=c1cc(-c2ccccc2)oc2cc(O)c(O)c(O)c12` is reported as 99.4% (rep main protease; 100 µM).
`CC1(C)C=Cc2c(ccc3c2OC[C@@H](c2ccc(O)cc2O)C3)O1` gave an inhibition of 17.4% (rep main protease; 8 µM).
With `C[C@@H]1O[C@@H](OC[C@H]2O[C@@H](OCCc3ccc(O)c(O)c3)[C@H](OC(=O)/C=C/c3ccc(O)c(O)c3)[C@@H](O)[C@@H]2O)[C@H](O)[C@H](O)[C@H]1O` the inhibition was 99.3% (rep main protease; 100 µM).
`CC1=C2CC(C(=O)N[C@@H]3CN(C(=O)c4cc5ccccc5o4)Cc4nccn4C3)=CN=C2NN1` gave an inhibition of 11.3% (rep main protease; 5 µM).
`Oc1cc(O)c2c(c1)OC(c1ccc(O)c(O)c1)C(O)C2` (stereo not drawn) has an inhibition of 22.6% (rep main protease; 20 µM).
For `Cc1ccc(NC(=O)c2cc3c(=O)n4cccc(C)c4nc3n2C)cc1Cl`, the inhibition was 6.4% (rep main protease; 1 µM).
`Cc1ccc2nc(Cl)c(C=Nc3cc(Br)ccn3)cc2c1` gave an inhibition of 23.9% (rep papain-like protease; 100 µM).
With `O=C(CCc1ccc(O)cc1)c1c(O)cc(O)cc1O[C@@H]1O[C@H](CO)[C@@H](O)[C@H](O)[C@H]1O` the inhibition was 25 to 50% (rep main protease; FRET; 10 µM; 10 min).
The inhibition of `O=C(Oc1cncc(Cl)c1)c1ccc2[nH]c3c(c2c1)CCCC3` is reported as 100% (rep main protease; fluorescence; 10 µM; pH 7.2).
With `Cc1cccn2c(=O)c3cc(C(=O)Nc4ccc(N(C)C)cc4)n(C)c3nc12` the inhibition was 64% (rep main protease; 1 mM).
For `COc1cc(C)cc2c1C(=O)C=CC2=O`, the inhibition was 75.6% (rep main protease; 1 µM).
`O=C(O)c1ccc(O)c(O)c1` gave an inhibition of under 25% (rep main protease; FRET; 10 µM; 10 min).
`O=C(O)[C@H]1O[C@@H](Oc2cc3oc(-c4ccccc4)cc(=O)c3c(O)c2O)[C@H](O)[C@@H](O)[C@@H]1O` has an inhibition of 68.9% (rep main protease; 10 µM).
The inhibition of `O=c1[nH]c(CCl)nc2sc3c(c12)CCCC3` is reported as 29.2% (rep main protease; 20 µM).
For `NC(=O)CSc1nnc2c3ccccc3nc(-c3ccc(F)cc3)n12`, the inhibition was 20.1% (rep main protease; 20 µM).
With `CC[C@@H](C)[C@@H](NC(=O)[C@@H](CCC(=O)O)NC(=O)[C@H](NC(=O)[C@@H](CCC(N)=O)NC(=O)[C@H]1CCCN1C(=O)[C@@H](CCC(N)=O)NC(=O)[C@@H](Cc1c[nH]c2ccccc12)NC(C)=O)C(C)C)C(=O)N[C@H](CO)C(=O)N[C@H](CCC(N)=O)C(=O)N[C@H](CO)C(=O)N1CCC[C@@H]1C(=O)N[C@H](Cc1c[nH]c2ccccc12)C(=O)N[C@H](CO)C(=O)N[C@H](Cc1c[nH]cn1)C(=O)N1CCC[C@@H]1C(=O)N[C@H](CO)C(=O)N[C@H](CCCNC(=N)N)C(N)=O` the inhibition was 100% (rep main protease; fluorescence; 140 µM).
For `C/N=c1\nc(-c2ccccc2)n(-c2ccccc2)s1`, the inhibition was 16.4% (rep main protease; 0.1 µM).
For `CC[C@H](NC(=O)OCc1ccccc1)C(=O)N[C@H](C(=O)N[C@@H](Cc1ccccc1)C(=O)N(C)N(C#N)CCC(N)=O)C(C)(C)C`, the inhibition was 100% (rep main protease; fluorescence; 50 µM; pH 7.2).
`CCc1ccc(NC(=O)c2cc3c(=O)n4ccccc4nc3n2C)cc1` has an inhibition of 28% (rep main protease; 10 µM).
With `COCOc1cc(C)cc2c1C(=O)C=CC2=O` the inhibition was 4.6% (rep main protease; 1 µM).
With `O=C(CSc1nnc2c(n1)[nH]c1ccccc12)Nc1cccc(S(=O)(=O)N2CCOCC2)c1` the inhibition was 0% (rep main protease; 100 µg/mL).
For `CC1(C)CC(Nc2ccc(Nc3ccccc3)cc2)CC(C)(C)N1`, the inhibition was 27.8% (rep main protease; 20 µM).
`O=C(/C=C/c1ccc(O)c(O)c1)O[C@@H]1C[C@](O)(C(=O)O)C[C@@H](O)[C@H]1O` gave an inhibition of 12.5% (rep papain-like protease; 50 µM).
`Cc1cc(NC(=O)c2cc3c(=O)n4cccc(C)c4nc3n2C)ccc1Br` has an inhibition of 82% (rep main protease; 1 mM).
`O=C(Nc1cccc(C(F)(F)F)c1)c1ccc([N+](=O)[O-])o1` gave an inhibition of 1.47% (rep main protease; 20 µM).
